Experiment [1] relates to HeLa. Nature of the experiment: The concentration required to reduce the cytopathogenicity of HSV-1 (KOS) in HeLa cell culture by 50% in presence of 0 ug/mL concentrations of 6-aminothymine. The experiment is classed as functional. The conditions noted are these: Homo sapiens. In general terms: Protection from cytopathic effect is a common read-out in antiviral testing.

The subject of experiment [2] is E6SM. The experiment is described as follows: The concentration required to reduce the cytopathogenicity of HSV-1 (KOS) in E6SM cell culture by 50% in presence of 100 ug/mL of Urd. The experiment is classed as functional. The conditions noted are these: Homo sapiens. In outline: (§1)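 E6SM cells infected with HSV-1 (KOS), with Urd or dUrd added alone or together with 6-aminothymine (50 μg/mL). The value is the minimum concentration that reduces viral cytopathogenicity by 50%.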

The subject of experiment [3] is E6SM. The experiment is described as follows: The concentration required to reduce the cytopathogenicity of HSV-1 (KOS) in E6SM cell culture by 50% in presence of 4 ug/mL concentrations of 6-aminothymine. It is filed as functional. The settings on record: Homo sapiens. In a few lines: (§2)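 E6SM cultures were infected with HSV-1 strain KOS. 6-Aminothymine or benzylacyclouridine was present in the medium together with the test compound. The value is the minimum concentration giving 50% reduction of viral cytopathogenicity, scored by the earlier-described cytopathogenicity inhibition procedure.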

A short description of experiment [4]: The concentration required to reduce the cytopathogenicity of HSV-1 (KOS) in PRK cell culture by 50% in presence of 20 ug/mL concentrations of 6-aminothymine. The settings on record: Oryctolagus cuniculus. It is filed as functional. In a few lines: (§3)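 The cells were primary rabbit kidney (PRK) cultures infected with HSV-1 strain KOS, with 6-aminothymine co-present in the medium. The value is the minimum inhibitory concentration that reduces viral cytopathogenicity by 50%, using the previously described cytopathogenicity inhibition method.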

Experiment [5] relates to HeLa. The experiment is described as follows: The concentration required to reduce the cytopathogenicity of HSV-1 (KOS) in HeLa cell culture by 50% in presence of 4 ug/mL concentrations of 6-aminothymine. It is filed as functional. The settings on record: Homo sapiens.
For experiment [6], the system named is E6SM. The experiment is described as follows: The concentration required to reduce the cytopathogenicity of HSV-1 (KOS) in E6SM cell culture by 50% in presence of 100 ug/mL of Urd and 50 ug/mL of 6-aminothymine. The settings on record: Homo sapiens. It is filed as functional. In a few lines: as §1
For experiment [7], the system named is E6SM. Nature of the experiment: The concentration required to reduce the cytopathogenicity of HSV-1 (KOS) in E6SM cell culture by 50% in presence of 0 ug/mL concentrations of 6-aminothymine. It is filed as functional. The settings on record: Homo sapiens. In a few lines:
(§4)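 E6SM cells infected with HSV-1 (KOS), with 6-aminothymine or benzylacyclouridine added to the medium at the stated concentration. The value is the minimum concentration that reduces viral cytopathogenicity by 50%.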

Experiment [8] has as its system E6SM. Nature of the experiment: The concentration required to reduce the cytopathogenicity of HSV-1 (KOS) in E6SM cell culture by 50% in presence of 100 ug/ml concentrations of 6-aminothymine. The experiment is classed as functional. The settings on record: Homo sapiens. In a few lines: as §4
Experiment [9] can be described thus: The concentration required to reduce the cytopathogenicity of HSV-1 (KOS) in PRK cell culture by 50% in presence of 100 ug/mL concentrations of 6-aminothymine. It is filed as functional. The settings on record: Oryctolagus cuniculus. In outline:
as §3

For experiment [10], the system named is E6SM. The experiment is described as follows: The concentration required to reduce the cytopathogenicity of HSV-1 (KOS) in E6SM cell culture by 50% in presence of 0 ug/mL concentrations of benzylacyclouridine. The experiment is classed as functional. The conditions noted are these: Homo sapiens. In a few lines: as §4
The subject of experiment [11] is HeLa. The experiment is described as follows: The concentration required to reduce the cytopathogenicity of HSV-1 (KOS) in HeLa cell culture by 50% in presence of 100 ug/mL concentrations of 6-aminothymine. It is filed as functional. The conditions noted are these: Homo sapiens.
The test system of another experiment is BSC-1. The experiment is described as follows: The compound was tested for its antiviral activity against HSV-1 (KOS) virus in BS-C-1A cell line. The experiment is classed as functional, Cercopithecidae. The settings on record: Chlorocebus aethiops. In a few lines: (§5)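 Virus-induced cytopathogenicity in cell culture, scored microscopically. The value is the minimum concentration that cuts viral cytopathogenicity by 50%. Normal cell morphology was also checked microscopically at up to 400 μg/mL.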

For experiment [12], the system named is E6SM. Nature of the experiment: The concentration required to reduce the cytopathogenicity of HSV-1 (KOS) in E6SM cell culture by 50% in absence of 0 ug/mL dThd. The settings on record: Homo sapiens. The experiment is classed as functional. In a few lines:
(§6)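 E6SM cells infected with HSV-1 (KOS), with dThd added to the culture medium at the stated concentration. The value is the minimum concentration that reduces viral cytopathogenicity by 50%.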

Experiment [13] deals with E6SM. Nature of the experiment: The concentration required to reduce the cytopathogenicity of HSV-1 (KOS) in E6SM cell culture by 50% in presence of 20 ug/mL concentrations of 6-aminothymine. The experiment is classed as functional. The conditions noted are these: Homo sapiens. In outline:
as §4

Experiment [14] concerns E6SM. The experiment is described as follows: The concentration required to reduce the cytopathogenicity of HSV-1 (KOS) in E6SM cell culture by 50% in presence of 10 ug/mL of Urd. The experiment is classed as functional. The conditions noted are these: Homo sapiens. In outline:
as §1

Experiment [15] relates to HeLa. Nature of the experiment: The concentration required to reduce the cytopathogenicity of HSV-1 (KOS) in HeLa cell culture by 50% in presence of 20 ug/mL concentrations of 6-aminothymine. The conditions noted are these: Homo sapiens. The experiment is classed as functional.
Experiment [16] has as its system M21. Nature of the experiment: The compound was tested for its antiviral activity against HSV-1 (KOS) virus M-21 (GM137) cell line. It is filed as functional. The conditions noted are these: Homo sapiens. In a few lines:
as §5

Experiment [17] can be described thus: The concentration required to reduce the cytopathogenicity of HSV-1 (KOS) in PRK cell culture by 50% in presence of 4 ug/mL concentrations of 6-aminothymine. It is filed as functional. The settings on record: Oryctolagus cuniculus. In a few lines: as §3
A short description of experiment [18]: The concentration required to reduce the cytopathogenicity of HSV-1 (KOS) in PRK cell culture 0 ug/mL specified concentrations of 6-aminothymine. It is filed as functional. The settings on record: Oryctolagus cuniculus.
The test system of experiment [19] is E6SM. Nature of the experiment: The concentration required to reduce the cytopathogenicity of HSV-1 (KOS) in E6SM cell culture by 50% in presence of 1 ug/mL of Urd and 50 ug/mL of 6-aminothymine. The experiment is classed as functional. The conditions noted are these: Homo sapiens. In outline: as §1
For experiment [20], the system named is E6SM. Nature of the experiment: The compound was tested for its antiviral activity against TK-HSV-1 (B2006) virus in E6SM cell culture. The experiment is classed as functional. The settings on record: Homo sapiens. In a few lines: as §5
Experiment [21] relates to E6SM. Nature of the experiment: The concentration required to reduce the cytopathogenicity of HSV-1 (KOS) in E6SM cell culture by 50% in presence of 10 ug/mL concentrations of benzylacyclouridine. The experiment is classed as functional, Homo sapiens. In a few lines:
as §4

The test system of experiment [22] is E6SM. The experiment is described as follows: The concentration required to reduce the cytopathogenicity of HSV-1 (KOS) in E6SM cell culture by 50% in presence 0 ug/mL of 50 ug/mL of 6-aminothymine. The settings on record: Homo sapiens. It is filed as functional. In outline:
as §4

Experiment [23] has as its system M21. The experiment is described as follows: The compound was tested for its antiviral activity against HSV-1 (KOS) virus in M-21 (GM137) cell line,. The settings on record: Homo sapiens. The experiment is classed as functional. In a few lines: as §5
In experiment [24] the test system is E6SM. Nature of the experiment: The concentration required to reduce the cytopathogenicity of HSV-1 (KOS) in E6SM cell culture by 50% in presence of specified concentrations of benzylacyclouridine. The experiment is classed as functional, Homo sapiens. In outline: as §2
The test system of experiment [25] is E6SM. Nature of the experiment: The concentration required to reduce the cytopathogenicity of HSV-1 (KOS) in E6SM cell culture by 50% in absence of dThd. It is filed as functional. The settings on record: Homo sapiens. In outline: as §6
The test system of experiment [26] is E6SM. Nature of the experiment: The concentration required to reduce the cytopathogenicity of HSV-1 (KOS) in E6SM cell culture by 50% in presence of specified concentrations of 6-aminothymine. It is filed as functional. The conditions noted are these: Homo sapiens. In outline:
as §2

Experiment [27] can be described thus: The concentration required to reduce the cytopathogenicity of HSV-1 (KOS) in PRK cell culture by 50% in presence of specified concentrations of 6-aminothymine. It is filed as functional, Oryctolagus cuniculus. In a few lines:
as §3

Experiment [28] concerns HeLa. The experiment is described as follows: The concentration required to reduce the cytopathogenicity of HSV-1 (KOS) in HeLa cell culture by 50% in presence of specified concentrations of 6-aminothymine. The experiment is classed as functional, Homo sapiens.

Converted amounts (≈) assume the structure as drawn. “And” between values parts separate entries of the source, which are not always exact repeats. Identical values can stand only once.

In the case of `Oc1ncc(/C=C/Br)c(O)n1`, the MIC50 with HeLa [1] was 2 µg/mL; in the experiment on E6SM [2] it was 4 µg/mL; in the experiment on E6SM [3], greater than 400 µg/mL; in experiment [4] it was greater than 400 µg/mL; in the experiment with HeLa [5] it was greater than 200 µg/mL; with E6SM [6] it was greater than 400 µg/mL. Besides, the MIC50 in the experiment on E6SM [7] is 7 µg/mL; with E6SM [8] it was greater than 400 µg/mL; in experiment [9], greater than 400 µg/mL; in the experiment with E6SM [10], 4 µg/mL; in the experiment on HeLa [11], greater than 200 µg/mL; in the experiment on BSC-1, greater than 400 µg/mL. Besides, the MIC50 in the experiment with E6SM [12] was 7 µg/mL (≈ 32.3 µM); in the experiment with E6SM [13] it was greater than 400 µg/mL; in the experiment with E6SM [14] it was 7 µg/mL; in the experiment on HeLa [15] it was greater than 200 µg/mL; against M21 [16], 1 µg/mL (≈ 4.61 µM); in [17], greater than 400 µg/mL. Moreover, the MIC50 in [18] is greater than 400 µg/mL; in the experiment on E6SM [19], greater than 400 µg/mL; against E6SM [20], greater than 200 µg/mL; in the experiment on E6SM [21] it was 4 µg/mL; in the experiment with E6SM [21] (Homo sapiens, read-out: MIC50), 4 µg/mL.
As to `O=c1[nH]c(=O)n([C@H]2C[C@H](O)[C@@H](CO)O2)cc1/C=C/Br` [BRIVUDINE], the MIC50 in the experiment with E6SM [22] is 0.02 µg/mL (≈ 0.06 µM); with E6SM [2] it was 0.02 µg/mL; against M21 [23], 0.02 µg/mL (≈ 0.06 µM); in the experiment on E6SM [24], 0.02 µg/mL; in the experiment on E6SM [24] (Homo sapiens, read-out: MIC50), 0.04 µg/mL; in the experiment with E6SM [6], 0.02 µg/mL. In addition, the MIC50 against E6SM [25] worked out at 0.02 µg/mL (≈ 0.06 µM); in the experiment on BSC-1, 0.2 µg/mL (≈ 0.6 µM); in the experiment with E6SM [14], 0.04 µg/mL; in the experiment with E6SM [26] it was 0.02 µg/mL; in the experiment with E6SM [19] it was 0.02 µg/mL; in experiment [27], 0.01 µg/mL. The MIC50 in experiment [27] (Oryctolagus cuniculus, read-out: MIC50) was 0.01 µg/mL; against E6SM [20], 40 µg/mL (≈ 120 µM); with HeLa [28], 0.01 µg/mL and 0.02 µg/mL; in the experiment with HeLa [28] (Homo sapiens, read-out: MIC50), 0.01 µg/mL.

(Values after ChEMBL document CHEMBL1123468, “Synthesis and antiviral activity of (E)-5-(2-bromovinyl)uracil and (E)-5-(2-bromovinyl)uridine” (1986).)
